Shown are actives, neighbours in structure and some others; about 6.4% of the full set was active somewhere.
MPTP inh: mitochondrial permeability transition pore inhibitors, primary screen, biochemical, isolated mouse mitochondria, absorbance | inhibition, % at 10 µM | 1.4% of 360,000 active | AID 602449, 2012 | Ca2+ swelling absorbance, 30 min;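 active means inhibition of 50% or more, scaled per plate between neutral and stimulator controls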;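 further: 0% = DMSO wells given calcium and 100% = 1 mM EGTA wells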
TbMetRS inhib: T. brucei MetRS inhibitors, primary screen, biochemical, luminescence; methionyl-tRNA synthetase (Trypanosoma brucei brucei); purified T. brucei MetRS, ATP depletion, Kinase-Glo luminescence; inhibition, % at 11.9 µM; 0.4% of 360,000 active;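 active means inhibition above a per-plate cutoff of the control wells' mean inhibition plus 3 SD, cut at about 5.5% in these data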;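 further: 0% = DMSO wells median and 100% = median of wells with control inhibitor compound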
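Material: T. brucei methionyl-tRNA synthetase, purified; reagent: substrates ATP, L-methionine and bulk Escherichia coli tRNA; dosing: 11.9 µM single point; timing: 15 min plus 2 h at 25 °C; detection: luminescence of leftover ATP; evaluation: % inhibition; control set: DMSO-only wells as low control; replicates: singlicate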
CHOP inhibitor: inhibitors of CHOP promoter induction, primary screen, cell-based, unfolded protein response, luciferase reporter | AID 2732, 2010 | inhibition, % at 10 µM | CHO-K1 CHOP-promoter luciferase, tunicamycin-induced, 15-18 h | 3.8% of 220,000 active;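 active means compounds that reduced the stress-induced luciferase reporter signal by more than about 70% of percent inhibition, limit read from the data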;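 further: 0% = tunicamycin plus vehicle and 100% = wells without tunicamycin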
WT yeast gro inh: growth inhibition of WT strain, primary screen, mitochondrial fusion inhibitor project, WT and mutant strains, chemical genetic. AID 1362, 2008. 2.1% of 190,000 active. inhibition, % at 10 µM. mitochondrial fusion phenotypic screen; in the data active means inhibition above about 58%; tested in S. cerevisiae
GRIN3A LBD mod: binders of NR3A ligand-binding domain, primary screen, biophysical, differential scanning fluorimetry, uHTS | 2.5% of 340,000 active | AID 1259313, 2017 | NR3A LBD differential scanning fluorimetry, Tm shift; 0% = protein alone, 100% = glycine-bound protein | Tm shift relative to glycine control, % at 25 µM | Glutamate receptor ionotropic, NMDA 3A (GRIN3A) ligand-binding domain;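 active means melting temperature shift of at least 10% of the positive control shift, at one fixed dose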
EBV gp42 inh: Epstein-Barr virus gp42 inhibitors, primary screen, biochemical, uHTS, fluorescence polarization | Glycoprotein 42 (Epstein-Barr virus (strain AG876)), Q1HVG2 | Fluorescence polarization binding assay, mP read-out | 0.42% of 220,000 active | inhibition, % (tested at 21.74 µM); in the data active means inhibition above about 50%
Target sequence (Q1HVG2 whole entry, looked up): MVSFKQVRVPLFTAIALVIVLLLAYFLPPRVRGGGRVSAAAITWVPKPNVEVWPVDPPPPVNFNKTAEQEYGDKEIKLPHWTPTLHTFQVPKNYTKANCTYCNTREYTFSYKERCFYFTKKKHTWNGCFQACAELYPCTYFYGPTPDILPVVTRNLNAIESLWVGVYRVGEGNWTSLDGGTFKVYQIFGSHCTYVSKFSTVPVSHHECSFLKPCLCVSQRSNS
* hit, by the source's call; . = no result shown.

SMILES	MPTP inh	TbMetRS inhib	CHOP inhibitor	WT yeast gro inh	GRIN3A LBD mod	EBV gp42 inh
COCCN(C(=O)CSc1ccc2c(c1)OCCO2)c1c(N)n(CC(C)C)c(=O)[nH]c1=O	0	0	.	.	1	.
CC(=O)Nc1ccc(NC(=O)Nc2cccc3ccccc23)cc1	1	0	.	.	0	.
COc1ccccc1C(=O)Nc1nnc(-c2ccc3c(c2)CCCC3)o1	12	0	80*	60*	-9	-3
COc1ccc(CN(C(=S)Nc2ccccc2)C2CC(=O)N(c3ccccc3)C2=O)cc1 (configuration not stated)	2	0	2	-12	37*	1
Cc1cccc(C)c1OCc1cc(C(=O)NCC2COCCO2)no1 (configuration not stated)	1	0	.	.	0	.
COc1cc(/C=C(\C#N)C(=O)Nc2cc(C(F)(F)F)ccc2Cl)ccc1OCC(=O)Nc1cccc(C(F)(F)F)c1	-2	-1	74*	16	1	-120
CCOC(=O)N1CCN(CC(O)COC2CC(C)CCC2C(C)C)CC1 (configuration not stated)	4	-1	32	77*	0	0
COCC(=O)NNC(=O)Cc1ccc(Cl)cc1	1	0	8	-14	-2	-14
CN(Cc1ccccc1)Cc1nc2scc(-c3ccccc3)c2c(=O)[nH]1	1	0	9	14	-1	-10
CCOc1ccccc1C1C(C#N)=C(N)SC(N)=C1C#N	-2	0	-13	12	-12	-42
COc1cc(/C=C(\C#N)c2ccccn2)ccc1OCC(=O)Nc1ccc(Br)cc1	1	1	70*	2	3	-9
COc1ccc(C=NNc2nc3c([nH]2)c(=O)n(C)c(=O)n3C)cc1	-1	0	.	.	-6	.
Cc1nn(-c2ccccc2)c(C)c1/C=N/NC(=O)CSc1nc2ccccc2c(=O)n1-c1ccc(Br)cc1	1	-3	85*	-11	-2	-6
CCOC(=O)C1(C(=O)O)NC(=O)CC1c1ccccc1 (configuration not stated)	0	-1	16	.	12*	-13
Cc1ccc(Cl)cc1N1CCN(C(=O)c2noc(C(C)C)c2[N+](=O)[O-])CC1	1	0	.	.	-1	.
O=C(c1ccccc1)c1ccc(O)cc1O	8	-1	16	4	0	67*
COc1cc(C(=O)O/N=C2\C=CC(=O)C=C2C)cc(OC)c1OC	2	1	94*	-50	0	-18
CCOC(=O)c1cnc2ccc(OC)cc2c1Nc1ccc2c(c1)OCCO2	4	-1	26	77*	2	3
CN(c1ccccc1)c1ccc(/C=C(\CCC(=O)O)c2nc3ccccc3s2)cc1[N+](=O)[O-]	13	0	100*	24	1	7
Cc1ccc(CNCC(O)(c2ccccc2)c2ccc(F)cc2)cc1 (configuration not stated)	5	0	51	75*	0	-7
Cc1ccc(NC(=O)CN2CCOCC2)cc1	-2	1	.	.	-2	.
COc1cc(/C=C(\C#N)C(=O)NCC2CCCO2)ccc1OC(=O)c1ccco1 (configuration not stated)	-1	0	.	.	2	.
CCOc1cc(/C=C2/C(=O)ON=C2C)cc(Br)c1O	3	-1	.	.	21*	.
Cc1ccc(C(C)(C)C)c(OCCCn2ccnc2)c1	12	0	-8	66*	-1	-7
COc1ccc(C)cc1NC(=O)Nc1cccc(C)c1	11	0	27	20	1	8
Cc1ccnc(Nc2nc(-c3ccccc3)cs2)c1	1	-1	.	.	-7	.
COc1ccc(-c2nn(-c3ccccc3)cc2/C=N/NS(=O)(=O)c2ccccc2)cc1	2	0	38	29	21*	-11
